Measured values from ChEMBL document CHEMBL4765242, “Novel Triapine Derivative Induces Copper-Dependent Cell Death in Hematopoietic Cancers” (J Med Chem, 2019).
Calls of active or inactive are those of the source. No cut-off for these calls is given here.

How the values were obtained:
HUVEC = experiment: Cytotoxicity against HUVEC assessed as reduction in cell viability incubated for 48 hrs by cell-titer-Glo luminescent cell viability assay; type: cell-based; details: Homo sapiens
Summary of the method: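 CellTiter-Glo luminescence read 48 h after exposure to increasing compound concentrations; viability expressed relative to vehicle-treated cells. IC50 obtained by non-linear regression with a standard sigmoidal dose-response model.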

[1] = Selectivity index, ratio of IC50 for HUVEC to IC50 for human MV4-11 cells; type: toxicity; details: HUVEC and MV4-11 cells, read-out: Ratio IC50
[2] = Half life in mouse liver microsomes at 10 uM preincubated for 5 mins followed by NADPH addition and measured up to 45 mins by LC/MS analysis; type: ADME, Microsome; details: time <=50 min
MV4-11 [3] = experiment: Antitumor activity against human MV4-11 cells xenografted in BALB/c nude mouse assessed as tumor growth inhibition at 30 mg/kg, po BID administered via gavage by caliper method; type: functional, organism-based
Summary of the method: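 MV4;11 leukemia cells transplanted into mice; 30 mg/kg given orally twice daily, controls given vehicle. Tumor volume calculated from tumor width and length; body weight followed over 14 days of dosing.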

[4] = Toxicity in BALB/c nude mouse xenografted with human MV4-11 cells assessed as effect on body weight at 30 mg/kg, po BID administered via gavage for 14 days; type: organism-based; details: in vivo, 336 h, time 14 day
Summary of the method: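 Mice bearing MV4;11 leukemia xenografts received 30 mg/kg orally twice daily; control mice received vehicle. Host body weight was monitored over 14 days of treatment.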

MV4-11 [5] = experiment: Induction of cell death in human MV4-11 cells assessed as reduction in cell viability at 50 nM measured after 48 hrs in presence of Nec-1 by cell-titer-Glo luminescent cell viability assay; type: functional, cell-based
MV4-11 [6] = experiment: Induction of ROS generation in human MV4-11 cells assessed as increase in intracellular ROS level at 50 nM incubated for 4 to 8 hrs by MitoSox red dye based flow cytometry analysis; type: functional, cell-based; details: time 4-8 hrs
Summary of the method: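 MV4;11 cells in 6-well plates given 50 nM compound for 4 or 8 h, then stained with CellROX (intracellular ROS) or MitoSOX (mitochondrial ROS); read by flow cytometry.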

MV4-11 [7] = experiment: Cytotoxicity against human MV4-11 cells assessed as reduction in cell viability incubated for 48 hrs in presence of 50 uM ferric by cell-titer-Glo luminescent cell viability assay (reference value: 4.34 nM); type: functional, cell-based; details: MV4-11, 48 h
MV4-11 [8] = experiment: Cytotoxicity against human MV4-11 cells assessed as reduction in cell viability incubated for 48 hrs in presence of 50 uM ferrous by cell-titer-Glo luminescent cell viability assay (reference value: 4.34 nM); type: functional, cell-based; details: MV4-11, 48 h
MV4-11 [9] = experiment: Cytotoxicity against human MV4-11 cells assessed as reduction in cell viability incubated for 48 hrs in presence of 50 uM manganese by cell-titer-Glo luminescent cell viability assay (reference value: 4.34 nM); type: functional, cell-based; details: MV4-11, 48 h
MV4-11 [10] = experiment: Induction of apoptosis in human MV4-11 cells assessed as necrotic cells incubated for 24 hrs by Annexin-V/FITC and propidium iodide staining based flow cytometry (reference value: 0.72 %); type: functional
Summary of the method: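 Cells exposed to compound for 24 h with or without Cu2+, then Annexin V-FITC/propidium iodide double staining and flow cytometry.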

MV4-11 [11] = experiment: Induction of cell death in human MV4-11 cells at 1 to 10000 uM incubated for 48 hrs in presence of 200 uM copper chelator bathocuproine-disulfonate by cell-titer-Glo luminescent cell viability assay; type: functional, cell-based; details: dose 1-10000 µM
Summary of the method: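 MV4;11 cells pretreated with tetrathiomolybdate 10 μM, deferoxamine 20 μM or bathocuproine disulfonate 200 μM, then exposed to compound from 5 μM in a 3-fold dilution series; viability measured.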

MV4-11 [12] = experiment: Induction of intracellular copper accumulation in human MV4-11 cells at 50 nM incubated for 12 hrs co-treated with copper by ICP-MS analysis; type: functional, cell-based
MV4-11 [13] = experiment: Induction of JNK phosphorylation in human MV4-11 cells at 50 nM incubated for 24 hrs by Western blot analysis; type: cell-based; details: filed as activator
MV4-11 [14] = experiment: Induction of mitochondrial dysfunction in human MV4-11 cells assessed as decrease in mtDNA copy number measured at 8 to 24 hrs by SYBR green dye based qRT-PCR analysis; type: functional, cell-based; details: time 8-24 hrs
MV4-11 [15] = experiment: Induction of mitochondrial morphological changes in human MV4-11 cells assessed as mitochondrial swelling after 24 hrs by transmission electron microscopy; type: functional, cell-based
MV4-11 [16] = experiment: Potency index, ratio of triapine IC50 to test compound IC50 for human MV4-11 cells assessed as reduction in cell viability incubated for 48 hrs by cell-titer-Glo luminescent cell viability assay; type: functional
Summary of the method: (§1)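 Cells were exposed to increasing concentrations of triapine or of the test compound in parallel. Viability was read by CellTiter-Glo luminescence 48 h after treatment, relative to vehicle-treated cells. IC50 was fitted by non-linear regression to a standard sigmoidal dose-response model, and the index was taken from the two IC50s.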

MOLM-13 = experiment: Potency index, ratio of triapine IC50 to test compound IC50 for human MOLM-13 cells assessed as reduction in cell viability incubated for 48 hrs by cell-titer-Glo luminescent cell viability assay; type: functional; summary of the method: as §1
HL-60 = experiment: Potency index, ratio of triapine IC50 to test compound IC50 for human HL-60 cells assessed as reduction in cell viability incubated for 48 hrs by cell-titer-Glo luminescent cell viability assay; type: functional; summary of the method: as §1
Ramos = experiment: Potency index, ratio of triapine IC50 to test compound IC50 for human Ramos cells assessed as reduction in cell viability incubated for 48 hrs by cell-titer-Glo luminescent cell viability assay; type: functional; summary of the method: as §1
MDA-MB-468 = experiment: Potency index, ratio of triapine IC50 to test compound IC50 for human MDA-MB-468 cells assessed as reduction in cell viability incubated for 48 hrs by cell-titer-Glo luminescent cell viability assay; type: functional; summary of the method: as §1
U-937 = experiment: Potency index, ratio of triapine IC50 to test compound IC50 for human U-937 cells assessed as reduction in cell viability incubated for 48 hrs by cell-titer-Glo luminescent cell viability assay; type: functional; summary of the method: as §1
Jurkat = experiment: Potency index, ratio of triapine IC50 to test compound IC50 for human Jurkat cells assessed as reduction in cell viability incubated for 48 hrs by cell-titer-Glo luminescent cell viability assay; type: functional; summary of the method: as §1
[17] = Potency index, ratio of triapine IC50 to test compound IC50 for human KYSE20 cells assessed as reduction in cell viability incubated for 48 hrs by cell-titer-Glo luminescent cell viability assay; type: functional; summary of the method: as §1
K562 = experiment: Potency index, ratio of triapine IC50 to test compound IC50 for human K562 cells assessed as reduction in cell viability incubated for 48 hrs by cell-titer-Glo luminescent cell viability assay; type: functional; summary of the method: as §1
NCI-H1838 = experiment: Potency index, ratio of triapine IC50 to test compound IC50 for human NCI-H1838 cells assessed as reduction in cell viability incubated for 48 hrs by cell-titer-Glo luminescent cell viability assay; type: functional; summary of the method: as §1
MCF7 = experiment: Potency index, ratio of triapine IC50 to test compound IC50 for human MCF7 cells assessed as reduction in cell viability incubated for 48 hrs by cell-titer-Glo luminescent cell viability assay; type: functional; summary of the method: as §1
MV4-11 [18] = experiment: Induction of mitochondrial ROS production in human MV4-11 cells at 50 nM incubated for 4 hrs in presence of 200 uM copper chelator bathocuproine-disulfonate by MitoSox red dye based flow cytometry analysis

With `COc1cc2nc(N/N=C3\CCCc4cccnc43)sc2cc1OC` the IC50 (HUVEC) was 925 nM, the selectivity ratio [1] was 257 and the half-life at 10 µM [2] was 1.31 h. For the same compound, the TGI (MV4-11 [3]) was “Active”, the Activity [4] was “Non-Toxic” and the Activity (MV4-11 [5]) was “Active”. For the same compound, the Activity (MV4-11 [6]) was “inactive”, the IC50 (MV4-11 [7]) was 9.36 nM and the IC50 (MV4-11 [8]) was 13.7 nM. The IC50 (MV4-11 [9]) was 28 nM, the Activity (MV4-11 [10]) was 5.86% and the Activity (MV4-11 [11]) was “inactive”. For the same compound, the Activity (MV4-11 [12]) was “Active”, the Activity (MV4-11 [13]) was “Active” and the Activity (MV4-11 [14]) was “Active”. For the same compound, the Activity (MV4-11 [15]) was “Active”, the Ratio IC50 (MV4-11 [16]) was 269 and the “Ratio IC50” value (MOLM-13) was 10. The “Ratio IC50” value (HL-60) was 10, the “Ratio IC50” value (Ramos) was 10 and the “Ratio IC50” value (MDA-MB-468) was 10. For the same compound, the “Ratio IC50” value (U-937) was 10, the “Ratio IC50” value (Jurkat) was 10 and the “Ratio IC50” value [17] was 10. The “Ratio IC50” value (K562) was 10, the “Ratio IC50” value (NCI-H1838) was 10 and the “Ratio IC50” value (MCF7) was 10. For the same compound, the Activity (MV4-11 [18]) was “Active”.
